Results from ChEMBL document CHEMBL1125450, “Synthesis and in vitro characterization of novel amino terminally modified oxotremorine derivatives for brain muscarinic receptors” (J Med Chem, 1992).

Columns and labels:
[1] = biological target: T1, Muscarinic acetylcholine receptor M1 (Rattus norvegicus, UniProt P08482); assay: Compound was evaluated for its binding affinity towards M1 receptor in rat cortex
T1 sequence (P08482 whole entry): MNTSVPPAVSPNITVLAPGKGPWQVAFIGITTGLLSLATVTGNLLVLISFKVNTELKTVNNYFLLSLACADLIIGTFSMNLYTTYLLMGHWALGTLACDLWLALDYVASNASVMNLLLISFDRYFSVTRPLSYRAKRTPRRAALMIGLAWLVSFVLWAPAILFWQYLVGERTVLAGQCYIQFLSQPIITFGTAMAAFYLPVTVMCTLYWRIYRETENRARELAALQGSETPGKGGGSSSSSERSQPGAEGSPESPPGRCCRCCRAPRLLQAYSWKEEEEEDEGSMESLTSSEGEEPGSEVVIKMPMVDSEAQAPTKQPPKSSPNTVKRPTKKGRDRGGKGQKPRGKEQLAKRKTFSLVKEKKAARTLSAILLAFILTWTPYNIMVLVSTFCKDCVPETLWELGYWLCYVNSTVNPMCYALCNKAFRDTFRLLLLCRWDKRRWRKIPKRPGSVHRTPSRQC

[2] = biological target: T2, Muscarinic acetylcholine receptor M2 (Rattus norvegicus, UniProt P10980); assay: Compound was evaluated for its binding affinity towards M2 receptor in rat brainstem; format: tissue-based, Brain
T2 sequence (P10980 whole entry): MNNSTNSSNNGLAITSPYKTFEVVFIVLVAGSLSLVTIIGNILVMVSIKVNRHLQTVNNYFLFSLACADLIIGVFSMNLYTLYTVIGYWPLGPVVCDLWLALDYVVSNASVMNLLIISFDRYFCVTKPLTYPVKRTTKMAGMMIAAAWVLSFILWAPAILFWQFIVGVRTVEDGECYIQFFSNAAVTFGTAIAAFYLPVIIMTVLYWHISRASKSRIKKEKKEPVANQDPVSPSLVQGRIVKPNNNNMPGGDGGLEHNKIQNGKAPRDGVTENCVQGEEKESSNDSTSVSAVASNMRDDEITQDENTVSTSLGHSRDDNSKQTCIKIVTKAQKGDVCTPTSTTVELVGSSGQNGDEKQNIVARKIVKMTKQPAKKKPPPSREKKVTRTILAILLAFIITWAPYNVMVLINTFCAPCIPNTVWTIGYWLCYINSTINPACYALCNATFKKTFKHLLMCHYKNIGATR

[3] = biological target: T1, Muscarinic acetylcholine receptor M1; assay: Compound was evaluated for its binding affinity towards Muscarinic acetylcholine receptor M1 in rat cortex
In short: (§1)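 Rat fronto-parietal cortex homogenised 1:200 w/v in 50 mM Na-K phosphate, pH 7.4; 0.5 mg tissue competed against [3H]pirenzepine (6 nM) for 1 h at 25 °C, filtered on polyethylenimine-treated GF/B. Nonspecific binding with 10 µM atropine. IC50 converted to Ki by Cheng-Prusoff.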

[4] = biological target: T2, Muscarinic acetylcholine receptor M2; assay: Compound was evaluated for its binding affinity towards Muscarinic acetylcholine receptor M2 in rat brainstem; format: tissue-based, Brain
In short: (§2)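 Rat pons-medulla homogenised 1:200 w/v in 50 mM sodium phosphate, pH 7.4; 0.5 mg tissue with 0.2 nM [3H]QNB and varying unlabeled ligand, 75 min at 25 °C. IC50 corrected to Ki by Cheng-Prusoff.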

[5] = biological target: T3, Muscarinic acetylcholine receptor M2 (Rattus norvegicus) (UniProt P10980); assay: Intrinsic activity against muscarinic acetylcholine receptor M2 in rat striatum (activity expressed as % response of that produced by carbachol); format: functional, tissue-based
T3 sequence (whole entry): T2 sequence (P10980 whole entry)
In short: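 Dissociated rat striatum prelabeled 45 min at 37 °C with [3H]adenine, then 30 min with 1.5 mM IBMX before 10 µM forskolin plus 100 µM compound for 10 min; stopped with TCA, [3H]cAMP by ion-exchange columns. Inhibition of cAMP scaled to that of 100 µM carbachol (100%).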

[6] = biological target: T2, Muscarinic acetylcholine receptor M2; assay: Compound was evaluated for its binding affinity towards muscarinic acetylcholine receptor M2 in rat brainstem; format: tissue-based, Brain; in short: as §2
[7] = biological target: T4, Muscarinic acetylcholine receptor M1 (Rattus norvegicus) (UniProt P08482); assay: Intrinsic activity against Muscarinic acetylcholine receptor M1 in rat cortex (activity expressed as % response of that produced by carbachol); format: functional
T4 sequence (whole entry): T1 sequence (P08482 whole entry)
In short: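 Dissociated male Sprague-Dawley rat cortex, rejuvenated in oxygenated Krebs-Henseleit (final step with 10 mM Li+), labeled 60 min at 37 °C with [3H]inositol. Compound at 1 mM added for 60 min under 95% O2/5% CO2; [3H]inositol 1-phosphate isolated on Dowex. Response scaled to 1 mM carbachol PI hydrolysis (100%).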

[8] = biological target: T1, Muscarinic acetylcholine receptor M1; assay: Compound was evaluated for its binding affinity towards muscarinic acetylcholine receptor in rat cortex; in short: as §1

Structure (SMILES) | Ki [1] [µM] | Ki [2] [µM] | Ki [6] [nM] | Response [7] [%] | Ki [8] [nM] | other results
CN1CCCC[C@@H]1CC#CCN1CCCC1=O | 1.2 | 3.66 |  |  |  | 
CN(C)CC#CCN1CCCC1=O |  |  |  |  |  | Ki [3]: 15.9 µM; Ki [4]: 926 nM
CN1CCCC[C@H]1CC#CCN1CCCC1=O | 5.38 | 7.06 |  |  |  | 
O=C1CCCN1CC#CC[C@@H]1CCCN1 | 40.5 | 5.64 |  |  |  | 
CN1CCC[C@@H]1CC#CCN1CCCC1=O | 5.46 | 5.86 |  |  |  | 
O=C1CCCN1CC#CC[C@H]1CCCCN1 | 3.03 | 0.636 |  |  |  | 
CNCC#CCN1CCCC1=O |  |  | 38100 | 5.7 | 65500 | Response [5]: 36.3%
CN1CCC[C@H]1CC#CCN1CCCC1=O | 10.5 | 10.8 |  |  |  | 
O=C1CCCN1CC#CC[C@H]1CCCN1 | 3.07 | 2.46 |  |  |  | 
O=C1CCCN1CC#CCN1CCC1 |  |  | 27.4 | 46.2 | 2250 | Response [5]: 105%
CCN(C)CC#CCN1CCCC1=O |  |  | 813 | 2.75 | 2690 | Response [5]: 91.6%
O=C1CCCN1CC#CC[C@@H]1CCCCN1 | 27.6 | 15.8 |  |  |  | 
O=C1CCCN1CC#CCN1CCCC1 [OXOTREMORINE] |  |  | 84 | 13.7 | 196 | 
